Laboratory results: ChEMBL document CHEMBL3244412, “Benzopyrones. 14. Synthesis and antiallergic properties of some N-tetrazolylcarboxamides and related compounds” (1978)
In brackets after ≈: the same amount, converted by molar mass.

How the values were obtained:
[1] = Antianaphylactic activity in rat mast cells assessed as inhibition of DNP-ovalbumin-induced histamine release after 15 mins by superfusion assay; format: functional; settings: Mast cell, 0.25 h, read-out: ED50 (the source's name)
In short: (§1)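 Peritoneal and pleural cells from male albino rats were washed, sensitized with 1:10 rat reaginic anti-DNP-ovalbumin serum for 2 h at 37 °C, and resuspended at 1.2-1.7 × 10⁵ mast cells/mL. Compound and DNP-ovalbumin were added together and incubated for 15 min at 37 °C. Supernatant (free) and lysed-cell (residual) histamine were assayed by guinea pig ileum superfusion bioassay. Inhibition of net histamine release was used to derive EC50 from dose ranging against the reference compound.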

Rattus norvegicus = experiment: Antiallergic activity in rat assessed as inhibition of DNP-ovalbumin-induced passive cutaneous anaphylaxis at 1 mg/kg, iv after 30 mins relative to control; format: functional; settings: for inhibition in vivo at 1 mg/kg: Rattus norvegicus, iv, 0.5 h
In short: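 Female albino rats (groups of four) were shaved and sensitized by dorsal intradermal injection of 0.1 mL diluted rat reaginic anti-DNP-ovalbumin serum, raised with Bordetella pertussis adjuvant. After 48 h they were challenged iv with 2 mg DNP-ovalbumin in 0.5 mL 1% Evans blue/saline, with the compound given iv in aqueous solution at the same time. After 30 min, skin weals were scored visually on a 5-point scale; % inhibition was taken versus vehicle controls.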

[2] = Antianaphylactic activity in rat mast cells assessed as inhibition of DNP-ovalbumin-induced histamine release after 15 mins by superfusion assay relative to 4-oxo-N-(5-tetrazolyl)-4H-l-benzopyran-2-carboxamide; format: functional, Mast cell; in short: as §1

| SMILES | EC50 [1] [µg/mL] | inhibition in vivo at 1 mg/kg (Rattus norvegicus) [%] | fold change (potency relative to reference compound) [2] | inhibition (INH) (Rattus norvegicus) [%] |
| --- | --- | --- | --- | --- |
| O=C(Nc1nnn[nH]1)c1coc2ccccc2c1=O | 0.033 (≈ 0.128 µM) | 65 | 0.48 |  |
| NC(=O)c1cc(=O)c2ccc(O)c(N)c2o1 | > 18 | 15 | <0.005 |  |
| O=C(Nc1nnn[nH]1)c1cc(=O)c2cc(Cl)ccc2o1 | 0.75 (≈ 2.57 µM) | 65 | 0.12 |  |
| O=C(O)c1coc2ccccc2c1=O | > 18 | 20 | <0.005 |  |
| Cn1nnnc1NC(=O)c1cc(=O)c2ccccc2o1 | > 18 | 0 | <0.005 |  |
| Cc1oc2ccc(S(=O)(=O)Nc3nnn[nH]3)cc2c(=O)c1C | > 18 | 20 | <0.005 |  |
| O=C(Nc1nnn[nH]1)c1ccc2oc(C(=O)Nc3nnn[nH]3)cc(=O)c2c1 | 0.55 (≈ 1.49 µM) | 100 | 0.1 |  |
| N#Cc1ccc2oc(C(=O)Nc3nnn[nH]3)cc(=O)c2c1 | 2.3 (≈ 8.15 µM) | 100 | 0.03 |  |
| O=C(Nc1nnn[nH]1)c1cc(=O)c2cc(-c3nnn[nH]3)ccc2o1 | 0.1 (≈ 0.307 µM) | 70 | 0.85 |  |
| NCCCO.O=C(Nc1nnn[nH]1)c1oc2ccccc2c(=O)c1NCCCO | 0.024 | 100 | 0.67 |  |
| CN1CCN(C(=O)/C=C/c2coc3ccccc3c2=O)CC1 | > 18 | 0 | <0.005 |  |
| O=C(Nc1nnn[nH]1)c1ccc2occc(=O)c2c1 | 0.7 (≈ 2.72 µM) | 35 | 0.08 |  |
| O=C(O)CCNC(=O)c1cc(=O)c2ccccc2o1 | > 18 | 0 | <0.005 |  |
| O=C(Nc1nnn[nH]1)c1oc2ccccc2c(=O)c1Cl | 0.8 (≈ 2.74 µM) | 75 | 0.11 |  |
| CN1CCN(C(=O)c2cc(=O)c3ccccc3o2)CC1.Cl | > 18 | 0 | <0.005 |  |
| O=C(O)CCCCCNC(=O)c1cc(=O)c2ccccc2o1 | > 18 | 0 | <0.005 |  |
| Cn1nnc(NC(=O)c2cc(=O)c3ccccc3o2)n1 |  | 25 |  |  |
| O=C(O)CNC(=O)c1ccc2oc(C(=O)NCC(=O)O)cc(=O)c2c1 | > 18 | 10 | <0.005 |  |
| NC(=O)c1cc(=O)c2cc(N)ccc2o1 | > 18 | 10 | <0.005 |  |
| CN(C(=O)c1cc(=O)c2ccccc2o1)c1nnn[nH]1 | > 18 | 0 | <0.005 |  |
| CNc1c(C(=O)Nc2nnn[nH]2)oc2ccccc2c1=O | 0.4 (≈ 1.4 µM) | 100 | 0.04 |  |
| Cc1ccc2c(=O)cc(C(=O)Nc3nnn[nH]3)oc2c1.NCCO | 0.16 |  | 0.75 | 80 |
| O=C(Nc1nnn[nH]1)c1ccc2oc(-c3nnn[nH]3)cc(=O)c2c1 | 0.055 (≈ 0.169 µM) | 70 | 1 |  |
| COc1ccc2c(=O)c(-c3ccccc3)c(C(=O)Nc3nnn[nH]3)oc2c1 | > 18 | 25 | <0.005 |  |
| O=C(Nc1nnn[nH]1)c1cccc2c(=O)c3ccccc3[nH]c12 | 0.65 (≈ 2.12 µM) | 90 | 0.14 |  |
